The record followed here is ChEMBL document CHEMBL1681705, “Optimisation of ITK inhibitors through successive iterative design cycles” (Bioorg Med Chem Lett, 2011).

SMILES strings stand for the structures.

As usually defined, the inhibition is the share of the control response that was lost under treatment. High values mean a response far below the control, low ones a response near the control.

Test [1] addresses T1, Mitogen-activated protein kinase kinase kinase 7 (Homo sapiens) (UniProt O43318).
T1 sequence (whole entry): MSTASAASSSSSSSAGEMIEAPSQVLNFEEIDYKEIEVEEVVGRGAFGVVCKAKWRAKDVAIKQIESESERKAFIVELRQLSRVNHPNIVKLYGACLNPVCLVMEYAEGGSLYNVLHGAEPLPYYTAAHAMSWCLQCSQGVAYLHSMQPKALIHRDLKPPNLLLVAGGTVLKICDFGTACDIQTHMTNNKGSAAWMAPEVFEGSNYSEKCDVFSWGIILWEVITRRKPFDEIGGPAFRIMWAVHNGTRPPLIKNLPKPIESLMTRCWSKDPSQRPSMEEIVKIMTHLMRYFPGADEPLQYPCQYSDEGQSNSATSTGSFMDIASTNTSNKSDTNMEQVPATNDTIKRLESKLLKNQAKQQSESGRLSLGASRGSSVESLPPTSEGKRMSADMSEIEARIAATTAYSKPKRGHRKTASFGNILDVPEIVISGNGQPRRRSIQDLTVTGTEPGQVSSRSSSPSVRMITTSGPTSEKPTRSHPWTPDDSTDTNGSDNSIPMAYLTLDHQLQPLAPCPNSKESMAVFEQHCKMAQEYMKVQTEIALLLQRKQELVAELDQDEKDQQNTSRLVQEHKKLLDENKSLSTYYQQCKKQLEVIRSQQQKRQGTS
The test can be described thus: Inhibition of TAK1 at 1 uM; values are per cent of control.

Test [2] deals with Receptor-type tyrosine-protein kinase FLT3 (Homo sapiens) (UniProt P36888). The test can be described thus: Inhibition of Flt3 at 1 uM; values are per cent of control.
In test [3] the target is T2, Ephrin type-A receptor 1 (Homo sapiens) (UniProt P21709).
T2 sequence (whole entry): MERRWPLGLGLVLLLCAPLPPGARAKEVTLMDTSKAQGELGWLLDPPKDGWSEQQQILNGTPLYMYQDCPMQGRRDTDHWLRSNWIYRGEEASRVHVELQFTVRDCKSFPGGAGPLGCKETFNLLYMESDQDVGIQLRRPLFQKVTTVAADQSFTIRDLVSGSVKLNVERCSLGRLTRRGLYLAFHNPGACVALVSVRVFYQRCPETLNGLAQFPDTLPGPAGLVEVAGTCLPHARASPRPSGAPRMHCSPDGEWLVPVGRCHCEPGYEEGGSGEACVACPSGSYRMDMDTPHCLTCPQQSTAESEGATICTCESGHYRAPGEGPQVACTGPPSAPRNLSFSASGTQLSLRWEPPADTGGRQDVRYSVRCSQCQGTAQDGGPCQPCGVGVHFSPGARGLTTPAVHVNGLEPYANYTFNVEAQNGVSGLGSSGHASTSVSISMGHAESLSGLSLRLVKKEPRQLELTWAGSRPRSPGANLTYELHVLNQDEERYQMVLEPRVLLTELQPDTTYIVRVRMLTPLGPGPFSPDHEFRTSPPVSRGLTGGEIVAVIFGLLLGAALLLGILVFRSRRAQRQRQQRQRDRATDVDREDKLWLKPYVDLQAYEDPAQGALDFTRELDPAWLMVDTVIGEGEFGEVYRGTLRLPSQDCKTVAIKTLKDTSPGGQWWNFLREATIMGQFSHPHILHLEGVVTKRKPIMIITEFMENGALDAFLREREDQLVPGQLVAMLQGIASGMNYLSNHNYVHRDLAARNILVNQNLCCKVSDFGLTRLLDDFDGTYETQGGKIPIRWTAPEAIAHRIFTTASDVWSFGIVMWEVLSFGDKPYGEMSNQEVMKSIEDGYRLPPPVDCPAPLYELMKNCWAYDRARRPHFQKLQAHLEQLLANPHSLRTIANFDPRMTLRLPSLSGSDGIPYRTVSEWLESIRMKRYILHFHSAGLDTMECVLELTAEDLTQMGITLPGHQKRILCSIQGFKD
The test can be described thus: Inhibition of EphA1 at 0.1 uM; values are per cent of control.

For test [4], the target named is Ribosomal protein S6 kinase alpha-4 (Homo sapiens) (UniProt O75676). Put plainly: Inhibition of MSK2 at 1 uM. In a few lines:
(§1)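 Single-point screen within a 108-kinase selectivity panel. Each kinase was tested with inhibitor at 0.1 and 1.0 micromolar, and activity was recorded as percent inhibition.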

Test [5] deals with Ribosomal protein S6 kinase beta-1 (Homo sapiens) (UniProt P23443). The test can be described thus: Inhibition of p70S6K at 0.1 uM; values are per cent of control.
For test [6], the target named is Mitogen-activated protein kinase 11 (Homo sapiens) (UniProt Q15759). Put plainly: Inhibition of SAPK2b at 1 uM.
The target of test [7] is Serine/threonine-protein kinase pim-2 (Homo sapiens) (UniProt Q9P1W9). Put plainly: Inhibition of Pim-2 at 1 uM; values are per cent of control.
The target of test [8] is Tyrosine-protein kinase Fyn (Homo sapiens) (UniProt P06241). Put plainly: Inhibition of Fyn at 1 uM. Put shortly:
(§2)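 Single-point profiling in a panel of 108 kinases. Each selected inhibitor was tested at two concentrations, 0.1 and 1.0 micromolar. Values are reported as inhibition at each concentration.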

Test [9] concerns the target Mitogen-activated protein kinase 1 (Homo sapiens) (UniProt P28482). The test can be described thus: Inhibition of MAPK1 at 0.1 uM; values are per cent of control.
For test [10], the target named is Tyrosine-protein kinase JAK2 (Homo sapiens) (UniProt O60674). The test can be described thus: Inhibition of JAK2 at 1 uM; values are per cent of control.
Test [11] concerns the target Interleukin-1 receptor-associated kinase 1 (Homo sapiens) (UniProt P51617). Put plainly: Inhibition of IRAK1 at 1 uM. In a few lines: as §2
The target of test [12] is Platelet-derived growth factor receptor beta (Homo sapiens) (UniProt P09619). The test can be described thus: Inhibition of PDGFRbeta at 1 uM. In a few lines: as §1
For test [13], the target named is Tyrosine-protein kinase Yes (Homo sapiens) (UniProt P07947). Put plainly: Inhibition of Yes at 0.1 uM; values are per cent of control.
The target in test [14] is T3, Mitogen-activated protein kinase 12 (Homo sapiens) (UniProt P53778).
T3 sequence (whole entry): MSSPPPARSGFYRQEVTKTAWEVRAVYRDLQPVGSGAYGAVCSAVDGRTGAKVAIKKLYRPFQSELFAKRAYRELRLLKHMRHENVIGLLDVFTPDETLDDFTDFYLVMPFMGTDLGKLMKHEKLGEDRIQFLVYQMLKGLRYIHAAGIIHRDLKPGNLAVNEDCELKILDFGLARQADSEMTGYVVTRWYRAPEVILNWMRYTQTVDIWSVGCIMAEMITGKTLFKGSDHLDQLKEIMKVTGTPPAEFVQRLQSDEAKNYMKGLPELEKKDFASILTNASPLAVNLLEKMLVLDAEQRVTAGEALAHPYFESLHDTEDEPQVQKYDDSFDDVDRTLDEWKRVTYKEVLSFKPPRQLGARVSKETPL
Put plainly: Inhibition of SAPK3 at 0.1 uM; values are per cent of control.

Ribosomal protein S6 kinase alpha-4 (Homo sapiens), sequence (O75676 whole entry, looked up): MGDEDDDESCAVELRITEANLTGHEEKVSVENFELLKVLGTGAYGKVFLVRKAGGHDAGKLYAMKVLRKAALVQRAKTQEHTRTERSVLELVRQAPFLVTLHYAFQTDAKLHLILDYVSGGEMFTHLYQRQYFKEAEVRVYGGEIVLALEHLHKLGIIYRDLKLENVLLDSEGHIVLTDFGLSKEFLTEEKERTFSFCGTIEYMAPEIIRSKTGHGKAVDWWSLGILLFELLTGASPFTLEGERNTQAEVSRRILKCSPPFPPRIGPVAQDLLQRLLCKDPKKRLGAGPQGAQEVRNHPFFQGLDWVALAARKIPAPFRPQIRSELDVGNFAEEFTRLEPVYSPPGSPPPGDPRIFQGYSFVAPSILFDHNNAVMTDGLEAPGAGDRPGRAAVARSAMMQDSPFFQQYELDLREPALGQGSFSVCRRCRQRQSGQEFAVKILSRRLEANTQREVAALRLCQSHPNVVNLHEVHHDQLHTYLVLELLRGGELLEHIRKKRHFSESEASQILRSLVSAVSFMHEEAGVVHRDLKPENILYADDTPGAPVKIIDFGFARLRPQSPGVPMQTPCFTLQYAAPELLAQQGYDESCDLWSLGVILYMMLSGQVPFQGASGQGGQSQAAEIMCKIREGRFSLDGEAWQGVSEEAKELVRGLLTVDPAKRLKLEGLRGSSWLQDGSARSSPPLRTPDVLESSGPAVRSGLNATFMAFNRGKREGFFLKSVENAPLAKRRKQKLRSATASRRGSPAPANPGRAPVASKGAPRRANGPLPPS
Mitogen-activated protein kinase 11 (Homo sapiens), sequence (Q15759 whole entry): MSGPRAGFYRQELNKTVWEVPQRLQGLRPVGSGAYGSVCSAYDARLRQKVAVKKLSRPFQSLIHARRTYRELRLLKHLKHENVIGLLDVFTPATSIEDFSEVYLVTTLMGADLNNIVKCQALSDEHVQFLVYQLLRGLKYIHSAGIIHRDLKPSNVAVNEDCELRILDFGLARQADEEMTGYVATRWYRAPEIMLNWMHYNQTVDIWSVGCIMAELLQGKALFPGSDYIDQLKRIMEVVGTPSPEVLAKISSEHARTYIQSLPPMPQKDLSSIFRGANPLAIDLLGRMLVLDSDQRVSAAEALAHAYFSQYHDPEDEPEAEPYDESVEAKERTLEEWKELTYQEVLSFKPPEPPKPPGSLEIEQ
Receptor-type tyrosine-protein kinase FLT3 (Homo sapiens), sequence (P36888 whole entry): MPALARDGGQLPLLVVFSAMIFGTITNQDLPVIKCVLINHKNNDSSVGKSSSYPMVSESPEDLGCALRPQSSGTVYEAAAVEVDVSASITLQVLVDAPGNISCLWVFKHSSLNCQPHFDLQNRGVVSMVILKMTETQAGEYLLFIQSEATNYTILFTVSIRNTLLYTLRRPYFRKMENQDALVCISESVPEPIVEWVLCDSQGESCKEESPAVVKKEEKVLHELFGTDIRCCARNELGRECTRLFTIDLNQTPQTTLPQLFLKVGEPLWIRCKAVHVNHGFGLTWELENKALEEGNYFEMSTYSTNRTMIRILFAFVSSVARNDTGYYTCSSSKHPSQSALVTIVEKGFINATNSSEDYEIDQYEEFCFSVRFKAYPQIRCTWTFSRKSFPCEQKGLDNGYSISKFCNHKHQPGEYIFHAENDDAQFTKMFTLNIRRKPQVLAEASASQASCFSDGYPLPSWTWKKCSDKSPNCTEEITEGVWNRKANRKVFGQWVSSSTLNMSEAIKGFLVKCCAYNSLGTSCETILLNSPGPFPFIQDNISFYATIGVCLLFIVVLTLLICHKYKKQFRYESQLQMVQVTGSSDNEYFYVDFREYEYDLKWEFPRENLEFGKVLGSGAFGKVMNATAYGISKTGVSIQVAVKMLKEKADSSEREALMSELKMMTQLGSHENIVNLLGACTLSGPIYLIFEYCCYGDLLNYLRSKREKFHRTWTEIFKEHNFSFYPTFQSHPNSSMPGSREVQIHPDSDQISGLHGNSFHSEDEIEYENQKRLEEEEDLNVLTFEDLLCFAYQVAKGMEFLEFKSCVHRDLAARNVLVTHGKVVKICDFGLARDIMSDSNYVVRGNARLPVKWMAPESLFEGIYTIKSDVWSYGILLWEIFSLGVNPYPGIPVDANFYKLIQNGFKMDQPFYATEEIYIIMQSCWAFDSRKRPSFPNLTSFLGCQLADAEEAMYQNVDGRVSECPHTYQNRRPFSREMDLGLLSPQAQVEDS
Ribosomal protein S6 kinase beta-1 (Homo sapiens), sequence (P23443 whole entry, looked up): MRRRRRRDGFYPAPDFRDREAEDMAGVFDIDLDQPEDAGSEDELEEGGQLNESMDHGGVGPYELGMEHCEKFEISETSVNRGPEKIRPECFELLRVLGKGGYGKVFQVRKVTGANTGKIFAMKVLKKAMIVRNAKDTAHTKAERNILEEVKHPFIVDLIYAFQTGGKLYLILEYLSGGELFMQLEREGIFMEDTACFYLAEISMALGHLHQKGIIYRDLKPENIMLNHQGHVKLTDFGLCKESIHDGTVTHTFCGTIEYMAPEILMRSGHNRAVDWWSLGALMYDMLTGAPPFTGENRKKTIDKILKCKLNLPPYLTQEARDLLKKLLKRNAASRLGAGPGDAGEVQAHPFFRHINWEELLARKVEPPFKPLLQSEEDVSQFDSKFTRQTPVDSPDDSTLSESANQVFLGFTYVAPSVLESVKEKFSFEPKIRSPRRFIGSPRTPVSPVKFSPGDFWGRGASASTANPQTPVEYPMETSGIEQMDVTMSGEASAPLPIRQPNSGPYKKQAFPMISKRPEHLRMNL
Tyrosine-protein kinase Fyn (Homo sapiens), sequence (P06241 2-537 limits assumed): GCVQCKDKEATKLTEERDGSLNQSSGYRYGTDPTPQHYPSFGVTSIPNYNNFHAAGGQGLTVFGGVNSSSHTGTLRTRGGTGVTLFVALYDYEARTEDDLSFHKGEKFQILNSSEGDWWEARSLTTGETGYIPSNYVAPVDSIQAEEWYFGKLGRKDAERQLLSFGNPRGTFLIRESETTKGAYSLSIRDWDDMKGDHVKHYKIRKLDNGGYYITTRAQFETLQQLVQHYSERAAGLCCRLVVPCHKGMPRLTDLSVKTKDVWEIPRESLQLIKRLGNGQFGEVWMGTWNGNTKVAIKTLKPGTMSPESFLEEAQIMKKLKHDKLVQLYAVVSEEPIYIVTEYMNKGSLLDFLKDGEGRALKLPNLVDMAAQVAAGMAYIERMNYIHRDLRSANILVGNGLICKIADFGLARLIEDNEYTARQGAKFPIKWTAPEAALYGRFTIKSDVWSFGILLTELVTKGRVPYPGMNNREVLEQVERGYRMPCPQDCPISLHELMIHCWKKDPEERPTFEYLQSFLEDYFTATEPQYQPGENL
Tyrosine-protein kinase JAK2 (Homo sapiens), sequence (O60674 whole entry): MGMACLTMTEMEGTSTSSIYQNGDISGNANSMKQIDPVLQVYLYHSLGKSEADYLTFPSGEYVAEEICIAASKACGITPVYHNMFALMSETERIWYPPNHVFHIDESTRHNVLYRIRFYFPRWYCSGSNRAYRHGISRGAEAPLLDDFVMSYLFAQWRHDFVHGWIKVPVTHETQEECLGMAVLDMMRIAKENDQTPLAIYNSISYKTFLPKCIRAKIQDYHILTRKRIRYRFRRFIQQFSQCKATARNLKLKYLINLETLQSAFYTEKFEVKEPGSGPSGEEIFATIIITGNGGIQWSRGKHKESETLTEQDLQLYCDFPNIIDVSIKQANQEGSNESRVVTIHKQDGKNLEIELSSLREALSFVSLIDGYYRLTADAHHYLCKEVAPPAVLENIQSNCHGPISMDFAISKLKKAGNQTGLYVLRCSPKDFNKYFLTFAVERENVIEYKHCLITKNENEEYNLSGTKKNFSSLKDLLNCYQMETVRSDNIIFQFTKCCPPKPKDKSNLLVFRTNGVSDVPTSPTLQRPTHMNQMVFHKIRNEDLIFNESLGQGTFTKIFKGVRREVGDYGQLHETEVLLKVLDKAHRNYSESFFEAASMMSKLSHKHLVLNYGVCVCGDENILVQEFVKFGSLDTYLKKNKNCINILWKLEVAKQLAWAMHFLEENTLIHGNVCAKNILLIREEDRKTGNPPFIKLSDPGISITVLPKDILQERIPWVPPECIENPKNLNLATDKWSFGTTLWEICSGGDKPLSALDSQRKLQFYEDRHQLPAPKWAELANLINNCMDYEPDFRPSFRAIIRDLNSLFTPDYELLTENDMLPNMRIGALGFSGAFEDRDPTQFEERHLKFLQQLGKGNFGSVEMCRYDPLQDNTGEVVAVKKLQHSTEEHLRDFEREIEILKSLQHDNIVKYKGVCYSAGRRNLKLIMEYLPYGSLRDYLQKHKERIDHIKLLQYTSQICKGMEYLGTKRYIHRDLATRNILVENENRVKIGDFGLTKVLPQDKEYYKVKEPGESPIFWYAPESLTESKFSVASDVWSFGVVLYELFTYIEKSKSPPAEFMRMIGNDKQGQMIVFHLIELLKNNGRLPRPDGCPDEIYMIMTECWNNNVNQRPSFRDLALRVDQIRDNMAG
Mitogen-activated protein kinase 1 (Homo sapiens), sequence (P28482 whole entry): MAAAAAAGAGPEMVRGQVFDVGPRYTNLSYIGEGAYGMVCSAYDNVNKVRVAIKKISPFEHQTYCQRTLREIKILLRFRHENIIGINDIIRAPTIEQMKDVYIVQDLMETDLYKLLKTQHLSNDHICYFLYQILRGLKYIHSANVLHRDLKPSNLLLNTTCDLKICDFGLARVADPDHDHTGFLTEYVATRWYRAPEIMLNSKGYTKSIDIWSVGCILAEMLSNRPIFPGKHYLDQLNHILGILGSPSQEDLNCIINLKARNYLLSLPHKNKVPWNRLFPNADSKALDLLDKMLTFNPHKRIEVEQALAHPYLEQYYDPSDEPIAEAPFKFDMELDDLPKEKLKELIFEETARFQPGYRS
Serine/threonine-protein kinase pim-2 (Homo sapiens), sequence (Q9P1W9 whole entry, looked up): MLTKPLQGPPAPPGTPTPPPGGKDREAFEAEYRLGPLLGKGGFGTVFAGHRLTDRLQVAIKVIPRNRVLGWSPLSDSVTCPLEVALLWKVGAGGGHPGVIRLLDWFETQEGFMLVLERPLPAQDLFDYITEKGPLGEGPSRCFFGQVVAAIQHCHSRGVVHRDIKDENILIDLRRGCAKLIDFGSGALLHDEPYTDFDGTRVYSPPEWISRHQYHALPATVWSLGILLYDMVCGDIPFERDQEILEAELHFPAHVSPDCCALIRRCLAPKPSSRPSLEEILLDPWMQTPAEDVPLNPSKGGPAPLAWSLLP

For the molecule `Cc1ccc2cc(-c3n[nH]c4ccc(NC5CCNC5)cc34)[nH]c2c1` (stereo not drawn), the residual activity was 9% in [1]; 10% in [2]; 39% in [3]; 33% in [5]; 105% in [7]; 85% in test [9]. Moreover, the residual activity came out at 0% in [10], 2% in test [13] and 92% in [14]. In addition, the inhibition turned out to be 2% in [4]; 91% in test [6]; 0% in test [8]; 7% in test [11]; 34% in test [12].
For the molecule `Cc1ccc2cc(-c3n[nH]c4ccc(NC5CCN(Cc6ccccc6)CC5)cc34)[nH]c2c1`, the residual activity came to 35% in test [1]; 0% in [2]; 64% in test [3]; 59% in [5]; 101% in test [7]; 88% in [9]. Besides, the residual activity was 2% in test [10], -2% in test [13] and 104% in test [14]. In addition, the inhibition was 91% in test [4]; 86% in test [6]; 4% in test [8]; 9% in test [11]; 42% in test [12].
